Measured values taken from PubChem BioAssay.
Activity calls are given as the source filed them.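 How the source made its calls, unless noted: active means fluorescence slope after compound addition differing from the mean of all screened samples at 99.7% confidence, in either direction; inactive means the rest.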

Legend:
[1] = inhibitors of TNFa-induced NFkB p65 translocation, primary screen, imaging, HUVEC, MLSMR starter and 10KST1 sets (AID 438;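 active means inhibition above 20% together with a positive visual image hit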;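 further: compound added about 3h40 before a 20 min TNFalpha stimulation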;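 on inhibition: signal is the nuclear over cytoplasmic p65 intensity ratio per well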); conditions: HUVEC TNFa-induced p65 nuclear translocation; cell count: measured here: nuclei count (cytotoxicity indicator), at 2.08 µM; inhibition: at 2 µM, stronger effect = higher value, 0% TNFa-plus-vehicle, 100% no-TNFa wells
[2] = inhibitors of mutant huntingtin aggregation, primary screen, imaging, exon1htt(103Q)mCFP cells, high-content imaging (AID 483;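 active means visual image review flags a hit and inhibition of aggregation exceeds 20%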;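 further: compound exposure lasted 3 days before fixation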;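 on nuclei count: percent of the per-plate median nuclei count of sample wells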); conditions: exon1htt(103Q)mCFP cell line, aggregate imaging, at 2 µM; inhibition of aggregation: stronger effect = higher value; nuclei count: measured here: cell count, toxicity
[3] = inhibitors of E-selectin induction by TNFa, primary screen, imaging, HUVEC, immunofluorescence, MLSMR starter and 10KST1 sets (AID 487;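 active means visually confirmed hit in the image check and inhibition above 20%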;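 on inhibition: signal is fraction of cell area covered by stained E-selectin grains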;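 on nuclei count: 100% = median nuclei count of all wells on the same plate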); conditions: HUVEC TNFalpha-induced E-selectin immunofluorescence imaging, at 2 µM; inhibition: stronger effect = higher value; nuclei count: measured here: cell number, toxicity
[4] = biological target: Voltage-gated potassium channel subunit beta-2 (Rattus norvegicus) (UniProt P62483); assay: KvBeta enzyme negative modulators, primary screen, biochemical, NADPH fluorescence (AID 622;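 active means fluorescence slope higher than the sample average by over 3 SD, cut at about -0.22 in these data, passing the limit was not always enough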;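 further: slope of raw intensity against log time taken from 70 to 1610 s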); conditions: recombinant KvBeta, 4-cyanobenzaldehyde reduction, at 10 µM, stronger effect = higher value
[5] = biological target: Voltage-gated potassium channel subunit beta-2 (Rattus norvegicus) (UniProt P62483); assay: KvBeta positive modulators, primary screen, biochemical, NADPH fluorescence (AID 623;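 active means NADPH fluorescence slope more negative than the mean of all samples by about 3 SD, 99.7% confidence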;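 further: fluorescence intensity change per second fitted from 20 to 320 s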); conditions: Recombinant KvBeta, NADPH fluorescence decrease slope, 10 min; at 10 µM; stronger effect = lower value
[6] = biological target: Alpha-2C adrenergic receptor (Homo sapiens) (UniProt P18825); assay: modulators of alpha2C/GIRK thallium flux, primary screen, cell-based, HEK293 alpha2C/GIRK1/2 (AID 624); conditions: thallium flux BTC fluorescence, at 10 µM, actives lie on both sides;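 further: slope of fluorescence ratio to pre-addition baseline per second over 15 to 24 s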
[7] = inhibitors of larval lipid processing in zebrafish, primary screen, whole organism, PED6 fluorescence, gall bladder and intestine (AID 686;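 active means a full or partial loss of lipid-probe fluorescence in the fish gall bladder, intestine or both, judged by eye; inactive means no fluorescence loss, or compound toxic to the fish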;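 further: larvae 5 to 7 days old with five fish per well; signal comes from phospholipase A2 cleavage of quenched PED6 carried via bile; overnight exposure to compound and PED6 before scoring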); conditions: Zebrafish larvae PED6 lipid processing, fluorescence scoring; screened at 20 µM (by protocol)
Method in brief: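 System: live zebrafish larvae aged 5-7 days, whole organism; measure: graded gall bladder and intestinal fluorescence inhibition per well; incubation: overnight exposure; reagent: ingested quenched lipid PED6 at 100 nM; signal: By-eye fluorescence microscopy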

[8] = inhibitors of Sendai virus-induced IRF3 signaling, primary screen, TLR/RLR signaling modifier project, cell-based, Sendai virus stimulus, luciferase, 10K MLSCN set (AID 602276;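 active means inhibition at or above 50% at 10 µM; inactive means inhibition below 50%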;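 further: firefly luciferase from ISG56 promoter only with Renilla not read in this screen; 0% = Sendai virus plus DMSO and 100% = medium plus DMSO without virus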); conditions: HEK293 RL24 IRF3 luciferase reporter, at 10 µM, stronger effect = higher value
[9] = inhibitors of poly I:C-induced TLR3 signaling, primary screen, cell-based, poly I:C stimulus, luciferase, 10K MLSCN set (AID 602277;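 active means inhibition of the reporter signal at or above 50%; inactive means inhibition below 50%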); conditions: HEK293-TLR3 RL24 IRF3 luciferase reporter, at 10 µM, stronger effect = higher value

Alpha-2C adrenergic receptor (Homo sapiens), sequence (P18825 whole entry, looked up): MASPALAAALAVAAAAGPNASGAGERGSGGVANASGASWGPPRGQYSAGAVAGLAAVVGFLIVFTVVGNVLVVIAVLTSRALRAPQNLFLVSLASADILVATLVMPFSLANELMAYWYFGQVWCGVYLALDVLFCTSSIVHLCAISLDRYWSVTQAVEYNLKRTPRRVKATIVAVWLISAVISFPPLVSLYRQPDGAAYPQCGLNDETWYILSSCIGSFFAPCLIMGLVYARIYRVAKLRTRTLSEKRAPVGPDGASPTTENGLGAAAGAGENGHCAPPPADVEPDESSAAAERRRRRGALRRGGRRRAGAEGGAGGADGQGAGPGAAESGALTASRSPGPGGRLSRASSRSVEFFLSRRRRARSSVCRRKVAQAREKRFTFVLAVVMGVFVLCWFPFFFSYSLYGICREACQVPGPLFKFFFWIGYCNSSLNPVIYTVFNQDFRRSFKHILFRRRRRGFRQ
Voltage-gated potassium channel subunit beta-2 (Rattus norvegicus), sequence (P62483 whole entry, looked up): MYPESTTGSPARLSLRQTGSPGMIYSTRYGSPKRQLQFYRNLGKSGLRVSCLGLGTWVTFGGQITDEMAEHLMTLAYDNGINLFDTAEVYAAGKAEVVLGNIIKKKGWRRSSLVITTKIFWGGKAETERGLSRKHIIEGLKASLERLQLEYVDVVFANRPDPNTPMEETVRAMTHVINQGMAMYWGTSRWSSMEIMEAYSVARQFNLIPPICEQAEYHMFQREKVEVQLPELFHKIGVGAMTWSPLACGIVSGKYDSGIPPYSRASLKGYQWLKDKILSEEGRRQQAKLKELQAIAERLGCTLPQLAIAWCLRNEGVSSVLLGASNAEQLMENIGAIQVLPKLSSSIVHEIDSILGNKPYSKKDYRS

In the case of COC(=O)C1C2C=CC3(CN(CC4CCCO4)C(=O)C13)O2 (centres undefined), the cell count [1] is reported as 504, the inhibition [1] is reported as 4% (inactive) and the inhibition of aggregation [2] is reported as -7.3% (inactive). The nuclei count [2] was 111%, the inhibition [3] was 9.9% (inactive) and the nuclei count [3] was 98.5%. The fluorescence slope [4] was -0.457 (inactive), the NADPH fluorescence slope [5] was -1.5e-05 (inactive) and the slope [6] was 0.00504 (inactive). For the same compound, the outcome [7] was “inactive”, the inhibition [8] was 5.61% (inactive) and the inhibition [9] was 11.6% (inactive).
For Cc1cccc(OCC(=O)Nc2cc(C)ccc2O)c1, the cell count [1] was 311, the inhibition [1] was 0.5% (inactive) and the inhibition of aggregation [2] was -9.5% (inactive). For the same compound, the nuclei count [2] was 95.3%, the inhibition [3] was -15.1% (inactive) and the nuclei count [3] was 87.8%. For the same compound, the fluorescence slope [4] was -0.446 (inactive), the NADPH fluorescence slope [5] was -2.2e-05 (inactive) and the slope [6] was 0.00484 (inactive). The outcome [7] was “inactive”, the inhibition [8] was 10.8% (inactive) and the inhibition [9] was 15.6% (inactive).
For COc1cccc(NC(=O)c2ccccc2NS(C)(=O)=O)c1, the cell count [1] was 328, the inhibition [1] was -6.5% (inactive) and the inhibition of aggregation [2] was -12.9% (inactive). For the same compound, the nuclei count [2] was 112%, the inhibition [3] was -133% (inactive) and the nuclei count [3] was 149%. The fluorescence slope [4] was -0.418 (inactive), the NADPH fluorescence slope [5] was -3.8e-05 (inactive) and the slope [6] was 0.00548 (inactive). The outcome [7] was “inactive”, the inhibition [8] was 18.7% (inactive) and the inhibition [9] was 13.1% (inactive).
In the case of O=C(NC1CCCCCCC1)C1CCN(c2nc3ccccc3o2)CC1, the cell count [1] is reported as 737, the inhibition [1] is reported as -10.2% (inactive) and the inhibition of aggregation [2] is reported as 9.4% (inactive). For the same compound, the nuclei count [2] was 94.8%, the inhibition [3] was -34.9% (inactive) and the nuclei count [3] was 116%. The fluorescence slope [4] was -0.334 (inactive), the NADPH fluorescence slope [5] was 8.8e-06 (inactive) and the slope [6] was 0.0059 (inactive). For the same compound, the outcome [7] was “inactive”, the inhibition [8] was 6.61% (inactive) and the inhibition [9] was -11.1% (inactive).
For CN(CCNC(=O)c1ccc(N2CCCC2=O)cc1)CCc1ccccc1, the cell count [1] was 624, the inhibition [1] was -24% (inactive) and the inhibition of aggregation [2] was 17.8% (inactive). For the same compound, the nuclei count [2] was 84.6%, the inhibition [3] was -79.5% (inactive) and the nuclei count [3] was 111%. The fluorescence slope [4] was -0.393 (inactive), the NADPH fluorescence slope [5] was -2.4e-05 (inactive) and the slope [6] was 0.00561 (inactive). For the same compound, the outcome [7] was “inactive”, the inhibition [8] was 6.9% (inactive) and the inhibition [9] was 10.4% (inactive).
With CCOCCCN(Cc1cc2cc(C)cc(C)c2[nH]c1=O)C(=O)N(CC)CC the cell count [1] was 320, the inhibition [1] was 4.5% (inactive) and the inhibition of aggregation [2] was 2.5% (inactive). The nuclei count [2] was 92.2%, the inhibition [3] was -15.3% (inactive) and the nuclei count [3] was 106%. For the same compound, the fluorescence slope [4] was -0.423 (inactive), the NADPH fluorescence slope [5] was -3.6e-05 (inactive) and the slope [6] was 0.00543 (inactive). For the same compound, the outcome [7] was “inactive”, the inhibition [8] was -10.7% (inactive) and the inhibition [9] was -6.77% (inactive).
For FC(F)(F)c1ccc(Sc2nnc(-c3cccs3)n2CC2CCCO2)nc1 (centres undefined), the cell count [1] was 357, the inhibition [1] was -21.4% (inactive) and the inhibition of aggregation [2] was -3% (inactive). The nuclei count [2] was 83.2%, the inhibition [3] was -85.5% (inactive) and the nuclei count [3] was 104%. For the same compound, the fluorescence slope [4] was -0.424 (inactive), the NADPH fluorescence slope [5] was -7.7e-06 (inactive) and the slope [6] was 0.00449 (inactive). The outcome [7] was “inactive”, the inhibition [8] was 13.6% (inactive) and the inhibition [9] was 6.99% (inactive).
For CC1CCCCC1NC(=O)COc1ccc(-n2cnnn2)cc1 (centres undefined), the cell count [1] was 508, the inhibition [1] was 6.8% (inactive) and the inhibition of aggregation [2] was 5.2% (inactive). The nuclei count [2] was 81.6%, the inhibition [3] was -175% (inactive) and the nuclei count [3] was 108%. For the same compound, the fluorescence slope [4] was -0.449 (inactive), the NADPH fluorescence slope [5] was -7.6e-05 (inactive) and the slope [6] was 0.00588 (inactive). The outcome [7] was “inactive”, the inhibition [8] was 6.84% (inactive) and the inhibition [9] was 25.1% (inactive).
With CCC(=O)Oc1ccc(C/C(=N\O)c2ccc(O)cc2O)o1 the cell count [1] was 405, the inhibition [1] was 1.5% (inactive) and the inhibition of aggregation [2] was 24.3% (inactive). For the same compound, the nuclei count [2] was 95.9%, the inhibition [3] was -54.6% (inactive) and the nuclei count [3] was 115%. The fluorescence slope [4] was -0.502 (inactive), the NADPH fluorescence slope [5] was 4.5e-05 (inactive) and the slope [6] was 0.00444 (inactive). The outcome [7] was “inactive”, the inhibition [8] was -8.2% (inactive) and the inhibition [9] was -21.3% (inactive).
For O=C(CSc1ccc(-c2ccccc2)nn1)N1CCOCC1, the cell count [1] was 664, the inhibition [1] was -5.6% (inactive) and the inhibition of aggregation [2] was -24% (inactive). For the same compound, the nuclei count [2] was 118%, the inhibition [3] was 57.9% (active) and the nuclei count [3] was 132%. The fluorescence slope [4] was -0.452 (inactive), the NADPH fluorescence slope [5] was -4.4e-05 (inactive) and the slope [6] was 0.00495 (inactive). For the same compound, the outcome [7] was “inactive”, the inhibition [8] was 5.28% (inactive) and the inhibition [9] was -10.6% (inactive).
With O=C(NCCC1=CCCCC1)C1CCN(S(=O)(=O)c2cnc[nH]2)CC1 the cell count [1] was 472, the inhibition [1] was 4.5% (inactive) and the inhibition of aggregation [2] was -8.6% (inactive). For the same compound, the nuclei count [2] was 93.1%, the inhibition [3] was -36.1% (inactive) and the nuclei count [3] was 117%. For the same compound, the fluorescence slope [4] was -0.367 (inactive), the NADPH fluorescence slope [5] was -4.7e-05 (inactive) and the slope [6] was 0.0051 (inactive). For the same compound, the outcome [7] was “inactive”, the inhibition [8] was 13.7% (inactive) and the inhibition [9] was 18.8% (inactive).
In the case of Cc1cccc(-n2ncc3c(NCc4cccs4)ncnc32)c1, the cell count [1] is reported as 667, the inhibition [1] is reported as 6.7% (inactive) and the inhibition of aggregation [2] is reported as 0.1% (inactive). The nuclei count [2] was 99.5%, the inhibition [3] was -119% (inactive) and the nuclei count [3] was 108%. For the same compound, the fluorescence slope [4] was -0.458 (inactive), the NADPH fluorescence slope [5] was -2.6e-05 (inactive) and the slope [6] was 0.00473 (inactive). For the same compound, the outcome [7] was “inactive”, the inhibition [8] was -36.3% (inactive) and the inhibition [9] was -95% (inactive).
